Measured values pooled from the literature.
Protocols differ between the studies behind these lines. pEC50, pIC50: −log10 of the molar value.
Cell line: NCI-H1299
Effect on: cell growth or viability

Compound	technique	concentration	time	measurement	result
COc1cc2c(Nc3ccc(NC(=O)c4ccccc4)cc3)ncnc2cc1OCCCN1CCOCC1	MTS	–	72 h	pIC50	6.15
Cc1c(-c2cccc(C(F)(F)F)c2)sc2[nH]c(=O)n([C@H](C)c3cccc4ccccc34)c(=O)c12	–	10 µM	–	inhibition	> 80%
COc1ccc(-c2ccc(/C(C)=N/O)c(O)c2Cl)cc1C	MTT	30 µM	48 h	viability	76%
C=C(c1ccc(C(=O)O)cc1)c1cc2c(cc1C)C(C)(C)CCC2(C)C	MTT	–	72 h	pEC50	4.36
CCCc1ccc(OCC(O)CNC/C=C/c2ccccc2OC)cc1 (centres unmarked)	CCK-8	–	72 h	pIC50	4.94
Cc1cc2c(cc1N1C(=O)c3cccc4c(CCCO)ccc(c34)C1=O)n(C)c(=O)n2C (racemic)	resazurin	–	–	GI50	> 10 µM
COc1cccc(-c2ccc(/C(C)=N/O)c(O)c2Cl)c1	MTT	30 µM	48 h	viability	90%
COc1ccccc1OCCN1CCOC(COc2cccc3[nH]c4ccccc4c23)C1 (centres unmarked)	CCK-8	–	72 h	pIC50	< 4.00
CN1C[C@H](C(=O)N[C@]2(C)O[C@@]3(O)[C@@H]4CCCN4C(=O)[C@H](Cc4ccccc4)N3C2=O)C[C@@H]2c3cccc4[nH]cc(c34)C[C@H]21	MTT	–	72 h	pEC50	4.15
C/C(=N\O)c1ccc(-c2cccc(C#N)c2)c(Cl)c1O	MTT	30 µM	48 h	viability	82%
COc1ccccc1C#CCNCC(O)COc1cccc2[nH]c3ccccc3c12 (centres unmarked)	CCK-8	–	72 h	pIC50	< 4.00
